The record followed here is ChEMBL document CHEMBL5678801, “A benzothiophene inhibitor of mitogen-activated protein kinase-activated protein kinase 2 inhibits tumor necrosis factor alpha production and has oral anti-inflammatory efficacy in acute and chronic models of inflammation” (J Pharmacol Exp Ther, 2010).

SMILES strings stand for the structures.

Series [1] can be described thus: Cmax in chronic SCW-induced arthritis Lewis rat model plasma at ED50 concentration. In kind it is ADME, cell-free. A digest of the protocol: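 Female Lewis rats (125-140 g) received a single i.p. streptococcal cell wall injection. Animals showing the acute phase were pooled, 4-8 per group over three experiments. Dosing was oral gavage b.i.d., days 10-21, in methylcellulose-Tween-20 vehicle. Hind paw volume was read by displacement plethysmometer on day 21, as % inhibition of swelling. Plasma was sampled up to 11 h after the last dose, 3 rats per dose. ED values came from fitted curves.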

Series [2] deals with T1, Serine/threonine-protein kinase BRSK1 (Homo sapiens, UniProt Q8TDC3).
T1 sequence (Q8TDC3 whole entry): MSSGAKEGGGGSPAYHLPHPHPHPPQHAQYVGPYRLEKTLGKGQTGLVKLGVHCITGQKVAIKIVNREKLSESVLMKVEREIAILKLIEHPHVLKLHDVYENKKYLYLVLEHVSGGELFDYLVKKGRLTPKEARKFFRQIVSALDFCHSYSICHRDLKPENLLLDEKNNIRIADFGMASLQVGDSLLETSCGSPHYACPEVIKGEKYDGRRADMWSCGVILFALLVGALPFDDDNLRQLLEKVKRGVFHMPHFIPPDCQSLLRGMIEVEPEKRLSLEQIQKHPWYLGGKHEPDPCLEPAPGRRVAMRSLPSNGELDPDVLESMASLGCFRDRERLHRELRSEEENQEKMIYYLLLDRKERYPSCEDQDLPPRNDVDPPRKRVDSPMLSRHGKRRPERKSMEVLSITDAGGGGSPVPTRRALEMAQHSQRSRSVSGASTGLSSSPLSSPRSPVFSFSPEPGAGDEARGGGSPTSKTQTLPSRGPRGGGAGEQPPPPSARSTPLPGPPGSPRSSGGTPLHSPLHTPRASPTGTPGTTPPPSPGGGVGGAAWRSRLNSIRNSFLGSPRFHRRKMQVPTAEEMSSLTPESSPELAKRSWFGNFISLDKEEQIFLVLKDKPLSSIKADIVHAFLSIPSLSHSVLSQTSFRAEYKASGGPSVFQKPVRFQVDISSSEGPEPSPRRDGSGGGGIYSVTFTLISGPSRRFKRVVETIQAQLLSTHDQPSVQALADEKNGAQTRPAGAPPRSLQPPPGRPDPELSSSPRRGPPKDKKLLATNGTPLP
Put plainly: Inhibition of BrSK1 (unknown origin). A digest of the protocol: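 Selectivity profiling began with a 200-kinase screen at 1 μM compound; kinases above 50% inhibition were then titrated for IC50. MgATP was fixed at each enzyme's Km(app). Buffer was 20 mM HEPES pH 7.5 with 10 mM MgCl2, 1 mM DTT, 0.01% BSA and 0.0005% Tween-20. Endpoint reactions were stopped in the linear phase with 30 mM EDTA.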

Series [3] addresses T2, Tyrosine-protein kinase Mer (Homo sapiens, UniProt Q12866).
T2 sequence (Q12866 whole entry): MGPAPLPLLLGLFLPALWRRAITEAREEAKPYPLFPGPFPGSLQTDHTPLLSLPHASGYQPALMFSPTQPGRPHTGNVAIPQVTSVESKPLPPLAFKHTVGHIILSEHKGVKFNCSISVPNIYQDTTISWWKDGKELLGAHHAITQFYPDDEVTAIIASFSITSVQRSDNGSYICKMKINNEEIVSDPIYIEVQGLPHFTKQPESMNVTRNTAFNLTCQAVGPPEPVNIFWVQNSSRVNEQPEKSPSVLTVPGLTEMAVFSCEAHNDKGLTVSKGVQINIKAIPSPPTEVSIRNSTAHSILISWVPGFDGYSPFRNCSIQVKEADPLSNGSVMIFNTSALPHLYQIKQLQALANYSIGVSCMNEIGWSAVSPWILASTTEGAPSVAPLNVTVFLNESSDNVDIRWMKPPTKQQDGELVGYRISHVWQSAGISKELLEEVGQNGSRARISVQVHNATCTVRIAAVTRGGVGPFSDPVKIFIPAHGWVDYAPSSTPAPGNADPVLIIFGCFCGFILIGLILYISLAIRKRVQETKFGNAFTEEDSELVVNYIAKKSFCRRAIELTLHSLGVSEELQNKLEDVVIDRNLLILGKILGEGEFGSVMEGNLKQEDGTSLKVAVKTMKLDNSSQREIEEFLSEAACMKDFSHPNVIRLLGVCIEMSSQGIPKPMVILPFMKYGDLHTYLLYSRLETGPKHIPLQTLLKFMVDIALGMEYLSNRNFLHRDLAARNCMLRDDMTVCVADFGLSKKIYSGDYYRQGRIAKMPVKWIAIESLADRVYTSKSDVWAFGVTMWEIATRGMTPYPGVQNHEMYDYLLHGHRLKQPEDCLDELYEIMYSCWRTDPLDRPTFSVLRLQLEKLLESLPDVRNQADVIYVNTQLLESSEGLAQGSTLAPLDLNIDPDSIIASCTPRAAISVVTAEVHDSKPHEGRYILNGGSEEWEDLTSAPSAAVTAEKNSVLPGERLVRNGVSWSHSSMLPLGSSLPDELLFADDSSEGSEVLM
Description: Inhibition of Mer (unknown origin). Put shortly:
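Kinase panel: 200 kinases were first screened at 1 μM inhibitor for percent inhibition. Those above 50% inhibition were then titrated for IC50. MgATP was fixed at the Km(app) determined for each enzyme.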

Series [4] can be described thus: Inhibition of TNF alpha production in LPS induced human PBMC cells preincubated with compound for 1 hr followed by LPS induction and measured after 16 hrs by MSD analysis. Type of series: functional, cell-based.
The nature of series [5]: Inhibition of IL-1 beta production in LPS induced human PBMC cells preincubated with compound for 1 hr followed by LPS induction and measured after 16 hrs by MSD analysis. In kind it is functional, cell-based. Put shortly: (§1)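 Human PBMCs were pretreated with compound for 1 h (<1% DMSO final), then stimulated with LPS 100 ng/ml at 37°C. Cytokines in culture media were read by MSD 4-plex: TNFα at 4 h; IL-1β, IL-6 and IL-8 at 16 h. Data are means ±S.E.M. of two independent experiments in duplicate, three donors. IC50 by 4-parameter nonlinear regression.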

Series [6] can be described thus: Plasma protein binding in human. Type of series: ADME, cell-free. The note with it: read-out: PPB (converted). A digest of the protocol: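 Binding to rat and human plasma was measured in vitro by ultracentrifugation.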
A short description of series [7]: Antiinflammatory activity in human PBMC cells assessed as inhibition of LPS induced IL-8 production preincubated for 1 hr followed by LPS stimulation and measured after 16 hrs by MSD analysis. Type of series: functional, cell-based. A digest of the protocol:
as §1

Series [8] is described as follows: Clearance in Sprague-Dawley rat plasma at 1 mg/kg measured upto 24 hrs by LC-MS/MS analysis. In kind it is ADME, organism-based. A digest of the protocol:
(§2)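 Male Sprague-Dawley rats (275-300 g), carotid-catheterized and acclimated overnight. Dosing was i.v. at 1 mpk (n=2) in 70% saline/20% PEG-400/10% ethanol, or oral at 3 mpk (n=3) as a suspension in 0.5% HPMC/Tween. Plasma drug was measured by LC-MS/MS. Cmax and Tmax were read from individual profiles. t½ came from the terminal log-linear slope and AUC by the linear trapezoidal rule. CL = dose/AUC0-∞, Vdss = CL×MRT, F = dose-normalized AUC po/iv.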

Series [9] is described as follows: AUC (0 to infinity) in Sprague-Dawley rat at 3 mg/kg, po measured upto 24 hrs by […] analysis. In kind it is ADME, organism-based. Conditions: in vivo. A digest of the protocol:
as §2

Broadly, the Cmax is the peak of the concentration-time curve. For orientation: IC50 means the concentration needed to halve the response being measured. The term clearance denotes a measure of how efficiently the substance is removed, as volume per time. A high value points to efficient removal. For orientation: AUC(0-inf) means the area under the concentration-time curve extrapolated to infinity. Higher therefore signals more exposure. For the compound `Cc1ccc(-c2ccc3c(ccc4sc5c(c43)NC[C@@H](C)NC5=O)n2)cn1`, in series [1], the highest level (Cmax) was 11 µM. Further, the IC50 in series [2] came out at 187 nM; in series [3] it was 76 nM; in [4], 160 nM; in [5], 2780 nM; in series [7], 2590 nM. Also, the fraction unbound in series [6] was 0.064. The compound further had a clearance in series [8] of 10.3 mL/min/kg. The AUC(0-inf) in [9] was 1.8 µM·h.
